PKD1 kinase inh: PKD1 (human) kinase inhibition. Q15139. PKD1 kinase fluorescence polarization assay. inhibition, % (no concentration beside the values). 200,000 tested, 0.056% active. AID 797
Target sequence (Q15139 whole entry, looked up): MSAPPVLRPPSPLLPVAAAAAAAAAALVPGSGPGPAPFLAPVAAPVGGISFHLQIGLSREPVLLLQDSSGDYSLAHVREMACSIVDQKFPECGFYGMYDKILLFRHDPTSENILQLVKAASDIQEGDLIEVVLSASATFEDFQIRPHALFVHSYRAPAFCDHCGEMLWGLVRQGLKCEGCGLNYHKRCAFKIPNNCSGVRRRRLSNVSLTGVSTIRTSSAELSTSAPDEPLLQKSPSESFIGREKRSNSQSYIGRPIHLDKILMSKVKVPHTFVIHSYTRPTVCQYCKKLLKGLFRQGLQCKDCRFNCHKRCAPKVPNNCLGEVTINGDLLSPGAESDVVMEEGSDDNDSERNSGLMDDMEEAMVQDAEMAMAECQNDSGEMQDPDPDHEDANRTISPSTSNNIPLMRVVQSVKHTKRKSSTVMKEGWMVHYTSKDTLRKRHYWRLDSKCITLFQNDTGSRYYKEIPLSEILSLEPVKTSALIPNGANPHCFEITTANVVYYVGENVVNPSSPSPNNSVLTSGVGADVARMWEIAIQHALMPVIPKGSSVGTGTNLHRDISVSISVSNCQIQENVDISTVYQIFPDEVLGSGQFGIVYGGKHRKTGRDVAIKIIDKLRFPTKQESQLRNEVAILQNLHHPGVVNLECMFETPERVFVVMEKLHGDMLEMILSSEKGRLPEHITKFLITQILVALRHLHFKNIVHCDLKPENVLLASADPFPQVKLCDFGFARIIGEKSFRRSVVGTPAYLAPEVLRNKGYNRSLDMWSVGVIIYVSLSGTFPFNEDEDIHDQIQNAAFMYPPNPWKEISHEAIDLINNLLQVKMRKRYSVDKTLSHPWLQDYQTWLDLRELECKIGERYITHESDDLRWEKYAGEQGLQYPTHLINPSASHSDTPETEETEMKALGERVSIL
CHOP inh: blocks CHOP induction under ER stress; 220,000 tested, 3.8% active; AID 2732; inhibition, % at 10 µM; CHO-K1 CHOP-promoter luciferase, tunicamycin-induced, 15-18 h;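 active means compounds that reduced the stress-induced luciferase reporter signal by more than about 70% of percent inhibition, limit read from the data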
Rad51 HR inh: blocks human Rad51 in homologous recombination; inhibition, % at 10 µM; 200,000 tested, 0.085% active; hRad51 DNA strand exchange, fluorescence dequenching; Q06609; AID 1385;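 active means inhibition above 40% at the single screening dose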
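Material: hRad51 filaments on single-stranded DNA; Reagent: Donor/quencher-labelled 47-bp dsDNA substrate; Compound: 10 µM final, single point; Schedule: 37 °C 15-min filament assembly, 30-min compound preincubation, 15-min exchange; Technique: FRET fluorescence, excitation 485 nm, emission 520 nm; Benchmarks: control wells and blank wells on each plate.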
Arbovirus anti: blocks arbovirus infection; inhibition, % at 10 µM; arbovirus infection cell-based antiviral screen; 200,000 tested, 0.37% active; in the data active means inhibition above about 30%
Lmaj promast: Leishmania major promastigote growth inhibition; 200,000 tested, 9% active; inhibition, % at 10 µM; Leishmania major promastigotes, resazurin fluorescence viability;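 further: promastigotes grown with compound for 44 hours at 28 °C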
Wee1 stabilizer: human Wee1 degradation inhibition, primary screen | P30291 | HeLa Luc-Wee1K328M stability, luciferase luminescence; 100% = proteasome inhibitor MG132 effect | reporter increase, % at 5 µM | 220,000 tested, 1.2% active;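 active means activation above the mean of all tested compounds plus 3 SD, set per screening run, cut at about 8.8% in these data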;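 further: cells exposed to compound for 20 h before luminescence read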
A number is an active result. Compounds with a hit are over-represented: about 12% of the library has one in this group of screens. Unless noted, no stated cut-off is given here; in the data, active means inhibition above about 50%; inactive means the rest.

For CCc1ccc(Cc2cnc(NC(=O)C3=NCCN3)s2)cc1 the results were PKD1 kinase inh inactive, CHOP inh inactive, Rad51 HR inh inactive, Arbovirus anti inactive, Lmaj promast inactive and Wee1 stabilizer inactive.
`Nc1nc(-c2cccnc2)nn1C(=O)Cc1ccccc1` gave PKD1 kinase inh inactive, CHOP inh 78, Rad51 HR inh inactive, Arbovirus anti inactive, Lmaj promast inactive and Wee1 stabilizer inactive.
O=C1NC(c2ccccc2)=C(c2ccc3ccccc3n2)C(c2ccccc2)N1 (stereo unspecified) was read as PKD1 kinase inh inactive, CHOP inh inactive, Arbovirus anti inactive, Lmaj promast 85 and Wee1 stabilizer inactive.
For OC(CNC1CCCc2ccccc21)COc1c(Cl)cccc1Cl (stereo unspecified) the results were PKD1 kinase inh inactive, CHOP inh inactive, Rad51 HR inh inactive, Arbovirus anti inactive, Lmaj promast 93.3 and Wee1 stabilizer inactive.
Cn1cc(Br)c(C(=O)NNC(=O)Nc2ccccc2C(F)(F)F)n1 was read as PKD1 kinase inh inactive, CHOP inh inactive, Rad51 HR inh inactive, Arbovirus anti inactive, Lmaj promast inactive and Wee1 stabilizer inactive.
COc1ccc(N2CCC(CNS(=O)(=O)c3cccc(C(F)(F)F)c3)C2)cc1 (stereo unspecified) was read as PKD1 kinase inh inactive, CHOP inh 74, Rad51 HR inh inactive, Arbovirus anti inactive, Lmaj promast inactive and Wee1 stabilizer inactive.
For Cc1c(N=C2NC(=O)/C(=C/c3cccc([N+](=O)[O-])c3)S2)c(=O)n(-c2ccccc2)n1C the results were PKD1 kinase inh inactive, CHOP inh inactive, Rad51 HR inh inactive, Arbovirus anti inactive, Lmaj promast 89.5 and Wee1 stabilizer inactive.
`O=C(NCC(c1cccnc1)N1CCN(c2ccccc2F)CC1)C1CCCCC1` (stereo unspecified) gave PKD1 kinase inh inactive, CHOP inh inactive, Rad51 HR inh inactive, Arbovirus anti inactive, Lmaj promast 71 and Wee1 stabilizer inactive.
Screening O=C(C1CCC1)N1CCc2cc(S(=O)(=O)NCCN3CCN(c4ccccc4F)CC3)ccc21 returned PKD1 kinase inh inactive, CHOP inh 74, Arbovirus anti inactive, Lmaj promast inactive and Wee1 stabilizer inactive.
Screening O=[N+]([O-])c1cc(/C=N/NC(=S)Nc2ccccc2Cl)ccc1Cl returned PKD1 kinase inh inactive, CHOP inh inactive, Rad51 HR inh inactive, Arbovirus anti inactive, Lmaj promast inactive and Wee1 stabilizer inactive.
O=C(CSc1nnc(-c2ccc(O)cc2)o1)N1CCOCC1 was read as PKD1 kinase inh inactive, CHOP inh inactive, Rad51 HR inh inactive, Arbovirus anti inactive, Lmaj promast inactive and Wee1 stabilizer inactive.
`Cc1cc(C)n2nc(C)c(Br)c2n1` gave PKD1 kinase inh inactive, CHOP inh inactive, Rad51 HR inh inactive, Arbovirus anti inactive, Lmaj promast inactive and Wee1 stabilizer inactive.
`COC(=O)c1nc(N)sc1-c1ccccc1` gave PKD1 kinase inh inactive, CHOP inh inactive, Rad51 HR inh 76, Arbovirus anti inactive, Lmaj promast inactive and Wee1 stabilizer inactive.
`O=C(COc1ccc2c(c1)CCC2)N1CCN(c2cccc(C(F)(F)F)c2)CC1` gave PKD1 kinase inh inactive, CHOP inh 86, Rad51 HR inh inactive, Arbovirus anti inactive, Lmaj promast 65 and Wee1 stabilizer inactive.
Screening Cc1ccc(OCC(O)CN2CCN(Cc3ccc4c(c3)OCO4)CC2)c(C)c1 (stereo unspecified) returned PKD1 kinase inh inactive, CHOP inh inactive, Rad51 HR inh inactive, Arbovirus anti inactive, Lmaj promast 87 and Wee1 stabilizer inactive.
For Cc1ccc(C(=O)Nc2ccc(N3CCOCC3)nc2N2CCOCC2)cc1 the results were CHOP inh inactive, Rad51 HR inh inactive and Wee1 stabilizer inactive.
`Cc1ccccc1CN(c1ccc(C(=O)Nc2ccccc2C(=O)NCc2ccco2)cc1)S(C)(=O)=O` gave PKD1 kinase inh inactive, CHOP inh inactive, Rad51 HR inh inactive, Arbovirus anti inactive, Lmaj promast 81.3 and Wee1 stabilizer inactive.
`COc1ccc(CN2CN(S(=O)(=O)c3ccccc3)c3nc4ccccc4nc32)cc1` gave CHOP inh inactive, Rad51 HR inh inactive and Wee1 stabilizer inactive.
`CCN(CC)Cc1nc2c(c(=O)[nH]1)C1(CCCC1)Cc1ccccc1-2` gave PKD1 kinase inh inactive, CHOP inh 84, Rad51 HR inh inactive, Arbovirus anti inactive, Lmaj promast inactive and Wee1 stabilizer inactive.
For CC1C(C)C(O)(c2ccccc2)CCN1C (stereo unspecified) the results were PKD1 kinase inh inactive, CHOP inh inactive, Rad51 HR inh inactive, Arbovirus anti inactive, Lmaj promast 69 and Wee1 stabilizer inactive.
`COc1ccc(-c2c3c(cc(C)[n+]2[O-])oc2ccc(OC)cc23)cc1` gave PKD1 kinase inh inactive, CHOP inh inactive, Rad51 HR inh inactive, Arbovirus anti 40, Lmaj promast inactive and Wee1 stabilizer inactive.
`Cc1ccc(Nc2nnc(SCC(=O)Nc3ccc(S(=O)(=O)N4CCOCC4)cc3)s2)cc1` gave PKD1 kinase inh inactive, CHOP inh inactive, Rad51 HR inh inactive, Arbovirus anti inactive, Lmaj promast inactive and Wee1 stabilizer inactive.
Screening CSc1cccc(NC(=S)N2CCC(N(C)C3CCCC3)CC2)c1 returned PKD1 kinase inh inactive, CHOP inh inactive, Rad51 HR inh inactive, Arbovirus anti inactive, Lmaj promast 85 and Wee1 stabilizer inactive.
COCCN(C(=O)CSc1nc2ccccc2c(=O)n1CC(C)C)c1c(N)n(Cc2ccccc2)c(=O)[nH]c1=O was read as PKD1 kinase inh inactive, CHOP inh inactive, Rad51 HR inh inactive, Arbovirus anti inactive, Lmaj promast inactive and Wee1 stabilizer inactive.
For CC1=NN(c2ccccc2)C(=O)/C1=C\c1ccc(Br)s1 the results were PKD1 kinase inh inactive, CHOP inh inactive, Rad51 HR inh inactive, Arbovirus anti inactive, Lmaj promast 54 and Wee1 stabilizer inactive.
Screening O=C1N/C(=N\N=C\c2cccs2)SC1Cc1cccc(Cl)c1 (stereo unspecified) returned PKD1 kinase inh inactive, CHOP inh 88, Rad51 HR inh inactive, Arbovirus anti inactive, Lmaj promast inactive and Wee1 stabilizer inactive.
COc1ccc(C2CN=NC2C(=O)c2ccccc2)cc1 (stereo unspecified) was read as CHOP inh inactive, Rad51 HR inh inactive and Wee1 stabilizer inactive.
For O=C(CSc1ncccn1)Nc1ccc2c(c1)CCC2 the results were CHOP inh inactive, Rad51 HR inh inactive and Wee1 stabilizer inactive.
CCc1ccc(NC(=S)Nc2ccc(S(=O)(=O)Nc3ncccn3)cc2)cc1 was read as PKD1 kinase inh inactive, CHOP inh inactive, Rad51 HR inh inactive, Arbovirus anti inactive, Lmaj promast inactive and Wee1 stabilizer inactive.
For Cc1ccc(CNC(=O)CCC2CCCN(Cc3c(C)nn(C(C)C)c3C)C2)o1 (stereo unspecified) the results were PKD1 kinase inh inactive, CHOP inh inactive, Rad51 HR inh inactive, Arbovirus anti inactive, Lmaj promast inactive and Wee1 stabilizer inactive.
O=C(O)CCCCCC[C@H]1C(=O)NC(=O)N1CC[C@@H](O)C1CCCCC1 was read as CHOP inh inactive.
O=C(N/N=C/c1ccc([N+](=O)[O-])o1)c1cc(-c2ccc(-c3ccccc3)cc2)nc2ccccc12 was read as PKD1 kinase inh inactive, CHOP inh inactive, Arbovirus anti inactive, Lmaj promast 100 and Wee1 stabilizer inactive.
CC(Sc1cnc2ccccc2n1)C(=O)O (stereo unspecified) was read as PKD1 kinase inh inactive, CHOP inh inactive, Rad51 HR inh inactive, Arbovirus anti inactive, Lmaj promast inactive and Wee1 stabilizer inactive.

Source: PubChem BioAssay
